Screening results from PubChem BioAssay.
Lmaj promast – Leishmania major promastigote growth inhibition, primary screen; Leishmania major promastigotes, resazurin fluorescence viability; inhibition, % at 10 µM; 200,000 tested, 9% active;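 further: promastigotes grown with compound for 44 hours at 28 °C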
ABCG2 block – ABCG2 efflux pump inhibitors, primary screen, multiplex with ABCB1, IgMXP3 cells, flow cytometry | Broad substrate specificity ATP-binding cassette transporter ABCG2 (Homo sapiens), Q9UNQ0 | JC-1 efflux | inhibition, % at 6.6 µM | 190,000 tested, 0.1% active | AID 1325, 2008;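 active means inhibition above 80%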;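 further: 0% = DMSO and 100% = nicardipine control wells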
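material = IgMXP3 (ABCG2) plus far-red-tagged CCRF-Adr (ABCB1) cells | amount = 3 million cells/mL, equal mix of both lines | also added = JC-1 transporter substrate | dosing = one concentration, 6.6 µM final | schedule = 10 min at 25 °C | measured by = flow cytometric JC-1 green MFI at 530 nm | read-out basis = percent efflux inhibition, scaled nicardipine 100% to DMSO 0%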
GSH fluor – compound fluorescence on glutathione beads, profiling panel, artefact control, biophysical, 488/530 nm, flow cytometry; GSH beads flow cytometry, compound fluorescence 488/530 nm; stronger effect = higher value; fluorescence (KMESF) at 10 µM; 190,000 tested, 0.25% active; AID 1776, 2009; in the data active means fluorescence above about 89;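 further: glutathione beads carrying GST-tagged Bcl family fusion proteins plus one bare bead set; values are compound well signal with DMSO vehicle wells as background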
Avidin bead fluor – green autofluorescence of compounds with avidin beads – biophysical, 488/530 nm, flow cytometry, artefact control, profiling panel; compound fluorescence 488/530 nm; stronger effect = higher value; fluorescence (KMESF) at 10 µM; 220,000 tested, 0.38% active; AID 1775, 2009; in the data active means fluorescence above about 47
ABCB1 inh – ABCB1 efflux pump inhibitors, primary screen, cell-based, multiplex, flow cytometry, ABCG2 counter-screen. ATP-dependent translocase ABCB1 (Homo sapiens), P08183. CCRF-Adr cells, JC-1 efflux. inhibition, % at 6.6 µM. 190,000 tested, 0.067% active. AID 1326, 2008; in the data active means inhibition above about 40%;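 further: 0% = vehicle and 100% = reference inhibitor; higher value means more JC-1 retained so stronger ABCB1 efflux block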
PKD1 inh – inhibitors of human PKD1 kinase, biochemical, fluorescence polarization; Serine/threonine-protein kinase D1 (Homo sapiens), Q15139; PKD1 kinase fluorescence polarization assay; inhibition, % (no concentration beside the values); 200,000 tested, 0.056% active
* marks the source's active call; other numbers are inactive results; / = no result shown. Shown is part of a subset that was picked to be rich in hits. Unless noted, no stated cut-off is given here; in the data, active means inhibition above about 50%; inactive means the rest.

SMILES	Lmaj promast	ABCG2 block	GSH fluor	Avidin bead fluor	ABCB1 inh	PKD1 inh
CCOC(=O)c1cccc2c1-c1ccccc1/C2=N/O	19	0	6	19	0	27
O=C(CC1(c2ccc(Cl)cc2)C2CC3CC(C2)CC1C3)NCCO (centres undefined)	-1	1	15	12	0	3
CCOc1cc(CNCCO)c(Cl)cc1OCC(=O)NCCc1ccccc1	91*	1	9	30	0	-6
CCN(Cc1ccccc1)CC(O)COc1ccccc1 (centres undefined)	8	3	41	9	1	2
CC(C)(C)c1ccc(Oc2ccc(N)cn2)cc1	/	/	/	6	/	/
N#CC1=C(N)NC(SCC(=O)Nc2ccc(Br)cc2)=C(C#N)C12CCCCC2	84*	0	55	12	0	-4
CCn1nc(C)c(CN2CCCC(CO)(Cc3ccccc3)C2)c1C (centres undefined)	61*	0	15	10	0	-6
COc1cc(CN2CCC(CO)(Cc3cccc(C(F)(F)F)c3)CC2)ccc1F	/	/	/	3	/	/
N#CC1=C(N)NC(SCc2ccc(Br)cc2)=C(C#N)C12CCCCC2	98*	1	22	24	0	-4
CC(=O)C1=C(c2ccc(Br)cc2)C(=O)c2ccccc2C1=O	100*	2	9	6	1	4
O=C(N/N=C/c1ccc[nH]1)c1sc2ccccc2c1Cl	99*	2	9	11	0	-2
Cc1ccc(S(=O)(=O)N2CCCCC2)cc1NC(=O)C1CC(=O)N(Cc2ccccc2)C1 (centres undefined)	53*	2	7	16	0	-9
COc1ccc(CN2CC(=O)N(c3ccc(C)c(C)c3)C2=S)cc1OC	52*	1	9	19	0	-8
Cc1cc(Br)c(OCc2ccc(C(=O)N/N=C3\CC4CC=CC34)cc2)c(Br)c1 (centres undefined)	-5	-16	22	13	-6	-4
Cc1nn(CC(=O)NCC2CCCO2)c(=O)c2ccccc12 (centres undefined)	-1	3	270*	9	0	-3
O=[N+]([O-])c1ccc(/C=N/NS(=O)(=O)c2ccc(Cl)cc2)o1	53*	4	10	12	2	-31
CCOc1cc(CNCc2cccs2)cc(Br)c1OC	3	4	23	13	2	0
COCCCNC(=O)c1cc(C(=O)c2c(-c3c(Cl)cccc3Cl)noc2C)c[nH]1	7	6	31	11	1	4
CN(C)C(=O)CN1CCN(Cc2nc(CC3CC3)no2)CC1	/	/	/	5	/	/
Cc1ccc(S(=O)(=O)N(C)c2c(C)ccc(S(=O)(=O)Nc3ccncc3)c2C)cc1	-5	-1	6	2	0	-10
Cc1ccc(C(=O)C[n+]2cc(-c3ccc(C)cc3)n3c2CCCCC3)cc1	100*	2	34	12	0	-16
CC(C)C(c1nnnn1Cc1ccccc1)N1CCN(Cc2ccco2)CC1 (centres undefined)	9	2	12	11	1	7
Cc1cccc(C(=O)OCC(=O)Nc2ccc(N3CCCCC3)cc2)c1O	-2	5	24	25	0	2
Cn1cc(CN(CCCN2CCOCC2)C(=S)Nc2cccc(Cl)c2)c2ccccc21	80*	1	17	8	7	-17
Cc1cc(-c2n[nH]c(=S)n2/N=C/c2cccc(O)c2)n[nH]1	/	/	/	7	/	/
SMILES	Lmaj promast	ABCG2 block	GSH fluor	Avidin bead fluor	ABCB1 inh	PKD1 inh
Cn1ncc([N+](=O)[O-])c1C(=O)N/N=C/c1ccc(F)cc1	0	28	8	3	2	-4
Cc1cccc(C)c1Nc1nnc(SCC(=O)Nc2cc(S(=O)(=O)N3CCCCC3)ccc2Cl)s1	50*	0	9	12	2	-2
Cc1cc([N+](=O)[O-])ccc1N(C)C	-1	-3	13	8	0	-3
O=C(c1ccc(OC2CCN(Cc3ccccn3)CC2)cc1)N1CCCCO1	67*	2	13	5	1	9
CCCCCNc1nc(NCCCO)c(C#N)c2c1CN(C)CC2	43	4	13	9	1	-4
CC(C)CNC(=O)c1c2c(nc3ccccc13)-c1ccccc1CC2	2	3	15	9	1	5
COc1ccc(NC(=O)/C=C/c2cc(Br)ccc2OC)cc1	-5	0	22	13	0	-15
O=C(NCCCO)C(=O)NCc1ccccn1	6	16	22	6	1	0
CC(C(=O)NC1CCCc2ccccc21)N1CCN(Cc2ccc3c(c2)OCO3)CC1 (centres undefined)	86*	1	42	5	1	-21
COC(=O)/C=C/c1ccc2c(c1)OCO2	-5	2	11	23	1	-1
CC(C)Sc1nc2c([nH]c3ccccc32)c(=O)n1C	-8	3	11	57*	1	-4
COc1ccc(C(c2nnnn2C2CCCC2)N2CCN(C3CCCC3)CC2)cc1OC (centres undefined)	83*	0	42	5	0	-1
COC(=O)CNC(=O)COC(=O)Cc1ccc(Cl)cc1	-5	0	15	15	1	-3
CCCCSc1nnc2c(n1)[nH]c1ccccc12	8	2	13	33	0	-7
CC1C2CC(C/C2=N/NC(=O)c2cccs2)C1(C)C (centres undefined)	95*	13	23	9	0	5
Cc1ccc(Cn2c(N)c(S(=O)(=O)c3cccs3)c3nc4ccccc4nc32)cc1	-5	0	44	6	0	2
O=[N+]([O-])c1ccc(N2CCCC2)cc1N1CCCC1	18	16	10	20	1	-7
CCN1CCN(c2nc(-c3ccccn3)nc3ccccc23)CC1	17	1	7	24	1	-6
Cc1[nH]n2c(=O)c3c(nc2c1-c1ccc(F)cc1)CCCC3	100*	4	12	11	1	0
